# Compounds with a hit are over-represented: about 3% of the library has one in this group of screens.
# S1P3 ag: activates the human S1P3 receptor; activation, % at 4.5 µM; S1P3 NFAT-BLA reporter cells, agonism, FRET ratio; relative to 1 µM S1P, basal subtracted; Q99500; 60,000 compounds, 0.1% hits;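 active = activation above the screen-wide mean plus 3 SD, cut at about 4.5% in these data, passing the limit was not always enough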
# Target sequence (Q99500 whole entry, looked up): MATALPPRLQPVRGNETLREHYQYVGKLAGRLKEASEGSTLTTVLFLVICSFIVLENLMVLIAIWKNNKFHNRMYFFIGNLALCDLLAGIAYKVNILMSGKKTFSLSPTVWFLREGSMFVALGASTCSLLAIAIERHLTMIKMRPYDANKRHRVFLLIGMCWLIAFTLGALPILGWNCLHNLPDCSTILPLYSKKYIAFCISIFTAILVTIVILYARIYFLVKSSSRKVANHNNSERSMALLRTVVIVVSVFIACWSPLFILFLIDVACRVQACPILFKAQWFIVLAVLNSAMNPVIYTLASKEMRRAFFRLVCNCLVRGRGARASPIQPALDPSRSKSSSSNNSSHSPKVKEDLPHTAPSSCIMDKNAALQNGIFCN
#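 Material: Human S1P3 NFAT-BLA reporter CHO cells | Incubation: Overnight plating, 4 h compound 37 °C, 2 h substrate RT | Signal: FRET β-lactamase substrate fluorescence, excitation 405 nm, 460/535 nm emission ratio, background-subtracted | Compound: 4.5 µM final, single dose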
# S1P1 ag pot: agonists and agonism potentiators of human S1P1 receptor. activation, % at 9.5 µM. 56,000 compounds, 0.57% hits. S1P1 CRE-bla cells, forskolin, beta-lactamase FRET, potentiator mode; S1P1 agonist co-added at EC20, 2 nM; 100% = saturating reference agonist, 0% = basal. P21453. AID 449;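 active = activation above a cutoff set at the mean activation of all tested compounds plus 3 SD, cut at about 54% in these data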;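 also: forskolin at 4 µM as EC80 and the EC20 agonist is SEW2871; 100% = SEW2871 at its EC100 plus forskolin at EC80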
# HTR1E agonist: 5-HT1E (human) receptor agonism; P28566; CHO 5-HT1E Ga15 NFAT-bla reporter, FRET; 0% DMSO wells, 100% control agonist wells; activation, % at 6 µM; 65,000 compounds, 0.69% hits; AID 574;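 active = activation above a set limit, the screen-wide mean activation plus 3 SD, cut at about 8.5% in these data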;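 also: 100% = positive control agonist at 1 µM giving full maximal response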
# 5-HT1A blocker: 5-HT1a (human) receptor antagonism. 62,000 compounds, 0.68% hits. CHO 5-HT1a Ga15 NFAT-bla reporter, antagonist mode. AID 612. inhibition, % at 10 µM;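 active = inhibition above the mean of all tested compounds plus 3 SD, cut at about 43% in these data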;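 also: receptor stimulated by 5-CT agonist at 100 nM near EC80; beta-lactamase reporter measured by ratiometric fluorescence of a cleavable substrate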
# 5HT1E antag: 5-HT1E (human) receptor antagonism; CHO 5-HT1E Ga15 NFAT-bla reporter, FRET, antagonist; inhibition, % at 6 µM; 65,000 compounds, 0.99% hits; AID 571;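 active = inhibition above a set limit, the mean inhibition across every tested compound plus 3 SD, cut at about 29% in these data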;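 also: signal is the 460 over 535 nm emission ratio of beta-lactamase substrate; 0% = agonist plus DMSO wells and 100% = wells without agonist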
# 5HT1a ag: 5-HT1a (human) receptor agonism. P08908. CHO 5-HT1a Ga15 NFAT-bla reporter, FRET ratio; 0% basal, 100% maximal reference agonist. activation, % at 10 µM. 65,000 compounds, 0.56% hits. AID 567;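 active = activation above the screen-wide mean activation plus 3 SD, cut at about 19% in these data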;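 also: 0% = DMSO wells and 100% = 5-CT at EC100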
# The depositor's hits bear a star; nt = not tested or not shown.
SMILES,S1P3 ag,S1P1 ag pot,HTR1E agonist,5-HT1A blocker,5HT1E antag,5HT1a ag
O=C(CCSc1nnc2scc(-c3ccccc3)n12)NCc1ccc2c(c1)OCO2,0,-38,-1,3,18,1
Oc1ccc(CN2CCN(Cc3ccccc3)CC2)c2cccnc12,-1,-11,1,20,30*,-3
CC(C)=CCCC(C)NC(=O)NC1CCCCC1 (configuration not stated),0,16,1,12,-3,-2
O=C(CCn1nc(-c2ccccc2)ccc1=O)N1CCOCC1,0,2,0,-11,-6,-2
CCN(CC)c1nc(Nc2ccc(Cl)cc2)nc(OCC#N)n1,-1,-16,0,31,33*,1
COc1ccc(-c2cnnn2-c2ccc(NC(=O)c3ccco3)cc2)cc1OC,nt,nt,0,7,47*,1
COc1ccc(CCNC(=O)C2CCCN(Cc3nc(-c4ccccc4C)oc3C)C2)cc1OC (configuration not stated),0,-29,0,-3,-8,33*
Cc1ccc(NC(=O)c2cnc3scc(C)n3c2=O)c(C)c1,0,-20,1,-4,-6,-2
CN(C)CCCN1c2ccccc2Sc2ccccc21,-1,4,4,nt,-9,-1
CC(C)(C)c1csc(NC(=O)c2ccc(Cl)s2)n1,0,27,-1,35,19,-1
c1ccc(CSCc2cn3ccsc3n2)cc1,-1,4,0,-3,-11,-3
Cn1c(C(=O)NCCCN2CCCC2=O)cc2c(=O)n3ccccc3nc21,1,2,0,3,30*,0
COc1ccc(-n2ncc3c(N(C)C4CCCCC4)ncnc32)cc1,0,34,2,-4,-11,31*
CCCCCCn1c(CN2CCCCC2CC)nc2c1c(=O)n(C)c(=O)n2C (configuration not stated),0,0,1,5,0,-2
Cn1c(=O)cc(OCCCC(=O)NCCN2CCN(c3ccccc3F)CC2)c2ccccc21,0,-14,0,23,-1,0
Cc1nnc(Sc2nc3c(c(=O)[nH]c(=O)n3C)n2CCCc2ccccc2)s1,-1,-4,0,-2,12,0
COc1ccc(C(c2nnnn2C2CCCCC2)N2CCN(c3ccccc3)CC2)cc1 (configuration not stated),-2,13,0,52*,3,-1
CCCCCCn1c(N2CCC(C(N)=O)CC2)nc2c1c(=O)n(C)c(=O)n2C,0,10,1,-7,5,2
CCCc1nnc2n1N=C(c1ccc(OC)c(OC)c1)CS2,1,-2,0,22,63*,0
Cn1c(N2CCOCC2)nc(-c2ccccc2)c1-c1ccccc1,1,5,20*,0,-6,2
COCCN1C(=O)c2ccccc2C(C(=O)N2CCN(c3ccccn3)CC2)C1c1ccc(F)cc1 (configuration not stated),nt,nt,0,6,-13,-1
O=C(Nc1ccc(Oc2ccc(NC(=O)c3ccco3)c(NC(=O)c3ccco3)c2)cc1)c1ccco1,0,-10,-1,59*,18,-2
CCOC(=O)c1ccc(N=CC2=C(O)CC(c3ccco3)CC2=O)cc1 (configuration not stated),-3,10,0,nt,-7,0
CCn1c(SCC(=O)Nc2nc3ccc(C)cc3s2)nc2c(c1=O)SC(C)C2 (configuration not stated),-1,55*,0,-16,8,1
CSc1nc2ccccc2n1CC(=O)Nc1ccccc1,-1,-7,-1,15,2,-1
SMILES,S1P3 ag,S1P1 ag pot,HTR1E agonist,5-HT1A blocker,5HT1E antag,5HT1a ag
CCCn1cnc2c(c1=O)c1nc3ccccc3nc1n2Cc1ccccc1OC,-1,-10,-1,1,7,-1
COc1cc(-c2nnc3sc(-c4cccs4)nn23)cc(OC)c1OC,1,-3,0,-20,38*,5
CC(=O)Nc1ccc(S(=O)(=O)/N=C2\SCCN2S(=O)(=O)c2ccc(NC(C)=O)cc2)cc1,0,-1,0,-7,-3,73*
CSc1nnc2c3c4c(sc3c(=O)n(-c3ccccc3)n12)CC(C)(C)OC4,0,-20,1,-17,-1,2
O=C(Nc1ccon1)c1csc2c1CCCC2,0,0,8.9*,-18,-10,-2
COC(=O)CSc1nnc([C@H](Cc2ccccc2)NC(=O)OC(C)(C)C)o1,0,-6,-1,2,3,0
COc1cccc(-c2nc(CS(=O)(=O)CC(=O)Nc3cccc(C)c3C)c(C)o2)c1,0,7,-1,11,4,1
CCOC(=O)c1cnc(-n2nc(C)cc2C)nc1NCc1ccc2c(c1)OCO2,-1,-26,0,43*,8,0
CS(=O)(=O)N(CC(=O)NCCC1=CCCCC1)c1ccc2c(c1)OCO2,-1,nt,-1,2,11,-2
CCN(CC)c1ccc2cc(C(=O)Nc3cccnc3N3CCOCC3)c(=O)oc2c1,nt,nt,0,2,0,2
COc1ccccc1N1CCN(CCNC(=O)Nc2cccc(C)c2C)CC1,-1,10,8,13,6,41*
Cc1ccc(-c2nnn(CC(=O)N(Cc3cccs3)C(C(=O)NC(C)(C)C)c3ccco3)n2)o1 (configuration not stated),0,-48,0,-2,-13,-2
COc1ccc(Cc2nnc(NC(=O)c3ccco3)s2)cc1OC,0,-31,0,-4,-3,0
Cc1cc(C(=O)COc2ncnc3sccc23)c(C)n1C1CC1,0,17,0,-6,-7,19*
Cc1ccc(-c2nc(NC(=O)CSc3nnnn3-c3ccccc3)ns2)cc1,-1,-62,0,50*,-15,2
CN1/C(=C/C(=O)c2nc(S(C)(=O)=O)ncc2Cl)C(C)(C)c2ccccc21,-2,110*,1,62*,51*,-3
CN1CCC(OC(=O)C23CCC(C)(C(=O)O2)C3(C)C)CC1 (configuration not stated),0,-24,-1,10,-3,-4
COc1ccc2ncn(-c3ccccc3)c2c1,-2,68*,-1,23,16,-4
O=C(Nc1cccc(-c2cn3ccsc3n2)c1)c1ccccc1,0,-9,83*,2,4,-1
N=c1n(CCN2CCCCC2)c2ccccc2n1CC(O)COc1ccccc1 (configuration not stated),0,-15,0,49*,-9,-1
